Assay results published in ChEMBL document CHEMBL1155547, “New aminopropandiol derivatives as orally available and short-acting calcium-sensing receptor antagonists” (Bioorg Med Chem Lett, 2010).
pIC50: −log10 of the molar value. Active and inactive are the calls of the source. No cut-off for these calls is given here.

Tests used:
[1] = biological target: T1, Extracellular calcium-sensing receptor (Homo sapiens, UniProt P41180); experiment: Antagonist activity at human CaSR expressed in rat PC12 cells transfected with zif promoter/luciferase by reporter gene assay; type: functional, cell-based, PC-12
T1 sequence (P41180 whole entry): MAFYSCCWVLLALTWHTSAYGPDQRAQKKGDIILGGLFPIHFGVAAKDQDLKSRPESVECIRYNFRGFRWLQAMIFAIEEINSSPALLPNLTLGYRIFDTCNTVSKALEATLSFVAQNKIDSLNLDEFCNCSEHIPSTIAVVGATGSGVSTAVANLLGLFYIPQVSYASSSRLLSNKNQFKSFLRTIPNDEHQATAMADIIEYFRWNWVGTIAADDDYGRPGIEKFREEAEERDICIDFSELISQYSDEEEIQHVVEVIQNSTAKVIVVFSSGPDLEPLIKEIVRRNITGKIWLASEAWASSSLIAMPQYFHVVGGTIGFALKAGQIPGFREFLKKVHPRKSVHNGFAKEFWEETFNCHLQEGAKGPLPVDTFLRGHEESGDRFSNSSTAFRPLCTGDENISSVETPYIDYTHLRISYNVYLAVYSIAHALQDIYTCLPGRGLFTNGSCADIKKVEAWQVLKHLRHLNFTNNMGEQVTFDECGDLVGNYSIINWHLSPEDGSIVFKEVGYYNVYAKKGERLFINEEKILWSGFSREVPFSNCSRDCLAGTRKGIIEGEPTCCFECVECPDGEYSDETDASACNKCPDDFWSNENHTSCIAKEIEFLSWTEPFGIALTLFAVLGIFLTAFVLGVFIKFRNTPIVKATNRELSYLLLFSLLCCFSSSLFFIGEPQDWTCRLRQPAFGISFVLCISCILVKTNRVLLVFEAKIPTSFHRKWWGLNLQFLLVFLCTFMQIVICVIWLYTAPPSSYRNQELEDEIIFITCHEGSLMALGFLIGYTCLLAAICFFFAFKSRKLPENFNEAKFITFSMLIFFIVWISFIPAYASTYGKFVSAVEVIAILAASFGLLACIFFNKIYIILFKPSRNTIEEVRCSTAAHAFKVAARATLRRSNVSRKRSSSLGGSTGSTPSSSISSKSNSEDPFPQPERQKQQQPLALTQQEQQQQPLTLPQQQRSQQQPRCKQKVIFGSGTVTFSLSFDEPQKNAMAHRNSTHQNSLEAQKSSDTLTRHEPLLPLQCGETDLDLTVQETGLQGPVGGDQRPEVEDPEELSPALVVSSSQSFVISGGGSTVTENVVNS
How it was run: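 Human CaSR antagonism measured by luciferase reporter gene assay in PC12h cells transfected with zif promoter/luciferase and hCaSR plasmids. IC50 values are means of two or more experiments.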

Rattus norvegicus [2] = experiment: Increase of serum PTH (1-34) level in Sprague-Dawley rat at 100 mg/kg, po after 30 and 60 mins by ELISA relative to NPS 2143; type: functional
How it was run: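 Sprague–Dawley rats (n = 5) were dosed orally at 100 mg/kg. Serum PTH 1–34 rise over basal at 30 and 60 min was measured by rat PTH 1–34 ELISA. The rise was scored against a reference calcilytic given at 100 mg/kg po: ++ >80%, + 50–80%, N.E. <50% of the reference increase.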

[3] = Half life in rat at 10 mg/kg, po; type: ADME, organism-based; parameters: dose 10 mg/kg, route oral; details: in vivo
Rattus norvegicus [4] = experiment: Increase of plasma PTH (1-84) level in Sprague-Dawley rat at 10 mg/kg, po after 30 mins by ELISA
Cytochrome P450 2D6 = Cytochrome P450 2D6 (Homo sapiens, UniProt P10635); experiment: Inhibition of CYP2D6; type: ADME
Chain of Cytochrome P450 2D6 (P10635 whole entry): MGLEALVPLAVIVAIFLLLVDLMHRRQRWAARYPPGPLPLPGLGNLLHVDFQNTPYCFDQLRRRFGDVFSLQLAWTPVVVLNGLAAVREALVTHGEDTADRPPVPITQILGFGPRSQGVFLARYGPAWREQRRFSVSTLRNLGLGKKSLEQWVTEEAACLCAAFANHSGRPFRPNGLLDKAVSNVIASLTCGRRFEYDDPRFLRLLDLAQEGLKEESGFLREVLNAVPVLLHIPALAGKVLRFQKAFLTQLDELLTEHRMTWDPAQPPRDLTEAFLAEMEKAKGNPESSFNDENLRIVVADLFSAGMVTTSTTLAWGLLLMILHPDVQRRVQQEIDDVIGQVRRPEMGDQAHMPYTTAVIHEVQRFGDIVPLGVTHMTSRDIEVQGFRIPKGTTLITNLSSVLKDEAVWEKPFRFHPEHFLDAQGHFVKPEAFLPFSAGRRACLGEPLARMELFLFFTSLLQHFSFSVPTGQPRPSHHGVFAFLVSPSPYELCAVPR

Rattus norvegicus [5] = experiment: Increase of plasma PTH (1-84) level in Sprague-Dawley rat at 10 mg/kg, po after 2 hrs by ELISA
[6] = Cmax in rat at 10 mg/kg, po; type: ADME, organism-based; parameters: dose 10 mg/kg, route oral; details: in vivo
[7] = Tmax in rat at 10 mg/kg, po; type: ADME, organism-based; parameters: dose 10 mg/kg, route oral; details: in vivo
[8] = Bioavailability in rat at 10 mg/kg, po; type: ADME, organism-based; details: in vivo
Rattus norvegicus [9] = experiment: Increase of serum PTH (1-34) level in Sprague-Dawley rat at 100 mg/kg, po after 30 and 60 mins by ELISA; type: functional
How it was run: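 Sprague–Dawley rats (n = 5) were dosed orally at 100 mg/kg. Endogenous PTH 1–34 was measured by rat PTH 1–34 ELISA. The value is the increase over basal level at 30 min and 60 min after dosing.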

| SMILES | pIC50 [1] | other results |
| --- | --- | --- |
| CC(OC[C@H](O)CNC(C)(C)Cc1ccc2ccccc2c1)c1ccccc1C#N (some centres not stated) | 6.80 | Activity (Rattus norvegicus [2]): 50% |
| Cc1cccc(C(C)OC[C@H](O)CNC(C)(C)Cc2ccc3ccccc3c2)c1 (some centres not stated) | 6.77 | Activity (Rattus norvegicus [2]): 50% |
| CC(OC[C@H](O)CNC(C)(C)Cc1ccc2ccccc2c1)c1ccccn1 (some centres not stated) | 6.38 | – |
| CC(OC[C@H](O)CNC(C)(C)Cc1ccc2ccccc2c1)c1ccc2ccccc2c1 (some centres not stated) | 6.26 | – |
| Cc1ccccc1[C@@H](OC[C@H](O)CNC(C)(C)Cc1ccc2ccccc2c1)C1CC1 | 7.08 | – |
| COc1ccccc1C(C)OC[C@H](O)CNC(C)(C)Cc1ccc2ccccc2c1 (some centres not stated) | 6.92 | Activity (Rattus norvegicus [2]): >80% |
| Cc1ccc(C(C)OC[C@H](O)CNC(C)(C)Cc2ccc3ccccc3c2)cc1 (some centres not stated) | 6.85 | Activity (Rattus norvegicus [2]): <50% |
| CC(OC[C@H](O)CNC(C)(C)Cc1ccc2ccccc2c1)c1ccccc1[N+](=O)[O-] (some centres not stated) | 6.27 | Activity (Rattus norvegicus [2]): <50% |
| COc1ccccc1C(OC[C@H](O)CNC(C)(C)Cc1ccc2ccccc2c1)C1CC1 (some centres not stated) | – | Activity (Rattus norvegicus [2]): >80% |
| Cc1ccccc1[C@@H](OC[C@@H](O)CNC(C)(C)Cc1ccc2ccccc2c1)C1CC1 | 6.12 | – |
| Cc1ccccc1[C@H](OC[C@H](O)CNC(C)(C)Cc1ccc2ccccc2c1)C1CC1 | 7.64 | half-life [3]: 2 h; Activity (Rattus norvegicus [4]): Active; pIC50 (Cytochrome P450 2D6): 6.30; Activity (Rattus norvegicus [5]): inactive; Cmax [6]: 300 nM; Tmax [7]: 1 h; bioavailability [8]: 13% |
| CC(OC[C@H](O)CNC(C)(C)Cc1ccc2ccccc2c1)c1cccc2ccccc12 (some centres not stated) | 6.44 | – |
| Cc1ccccc1[C@H](OC[C@@H](O)CNC(C)(C)Cc1ccc2ccccc2c1)C1CC1 | 6.51 | – |
| CC(C)(Cc1ccc2ccccc2c1)NC[C@@H](O)COc1cccc(Cl)c1C#N | 7.59 | Activity (Rattus norvegicus [9]): 10 pg/mL |
| Cc1ccccc1C(OC[C@H](O)CNC(C)(C)Cc1ccc2ccccc2c1)C1CC1 (some centres not stated) | 7.43 | Activity (Rattus norvegicus [2]): >80% |

Now from value to compound, other results behind:

| pIC50 [1] | SMILES | other results |
| --- | --- | --- |
| 6.70 | CC(C)(Cc1ccc2ccccc2c1)NC[C@@H](O)COC(c1ccccc1)C1CCCC1 (some centres not stated) | – |
| 6.82 | CCCC(OC[C@H](O)CNC(C)(C)Cc1ccc2ccccc2c1)c1ccccc1 (some centres not stated) | – |
| 6.68 | C=CC(OC[C@H](O)CNC(C)(C)Cc1ccc2ccccc2c1)c1ccccc1 (some centres not stated) | – |
| 6.52 | CC(CCOC[C@H](O)CNC(C)(C)Cc1ccc2ccccc2c1)c1ccccc1 (some centres not stated) | – |
| 6.85 | CC(OC[C@H](O)CNC(C)(C)Cc1ccc2ccccc2c1)c1ccccc1Cl (some centres not stated) | Activity (Rattus norvegicus [2]): <50% |
| 6.70 | CC(C)C(OC[C@H](O)CNC(C)(C)Cc1ccc2ccccc2c1)c1ccccc1 (some centres not stated) | – |
| 6.66 | CC(OC[C@H](O)CNC(C)(C)Cc1ccc2ccccc2c1)c1ccccc1 (some centres not stated) | – |
| 6.66 | CC(OC[C@H](O)CNC(C)(C)Cc1ccc2ccccc2c1)c1cccc(Cl)c1 (some centres not stated) | Activity (Rattus norvegicus [2]): <50% |
| 7.13 | CC(C)(Cc1ccc2ccccc2c1)NC[C@@H](O)COC(c1ccccc1)C1CCC1 (some centres not stated) | – |
| 6.77 | CCCCC(OC[C@H](O)CNC(C)(C)Cc1ccc2ccccc2c1)c1ccccc1 (some centres not stated) | – |
| 6.70 | Cc1ccccc1C(C)OC[C@H](O)CNC(C)(C)Cc1ccc2ccccc2c1 (some centres not stated) | Activity (Rattus norvegicus [2]): >80% |
| 7.15 | CC(C)(Cc1ccc2ccccc2c1)NC[C@@H](O)COC(c1ccccc1)C1CC1 (some centres not stated) | – |
| 6.36 | CC(Cc1ccccc1)OC[C@H](O)CNC(C)(C)Cc1ccc2ccccc2c1 (some centres not stated) | – |
| < 4.52 | CC(C)(Cc1ccc2ccccc2c1)NC[C@@H](O)COC(=O)c1ccccc1 | – |
| 5.65 | CC(C)(Cc1ccc2ccccc2c1)NC[C@@H](O)COC(C)(C)c1ccccc1 | – |
| 7.04 | CCC(OC[C@H](O)CNC(C)(C)Cc1ccc2ccccc2c1)c1ccccc1 (some centres not stated) | – |
| 6.14 | CC(C)(Cc1ccc2ccccc2c1)NC[C@@H](O)COC(c1ccccc1)c1ccccc1 | – |
| 6.24 | CC(C)(Cc1ccc2ccccc2c1)NC[C@@H](O)COC(c1ccccc1)C(C)(C)C (some centres not stated) | – |
| 6.21 | CC(C)(Cc1ccc2ccccc2c1)NC[C@@H](O)COC(c1ccccc1)C1CCCCC1 (some centres not stated) | – |
| 6.09 | CC(COC[C@H](O)CNC(C)(C)Cc1ccc2ccccc2c1)c1ccccc1 (some centres not stated) | – |
